# pIC50: −log10 of the molar value.
# Tests used:
# [1] = system: Plasmodium falciparum; experiment: Antiplasmodial activity against chloroquine and pyrimethamine-resistant Plasmodium falciparum K1 […] by reporter dye assay; assay type: functional, organism-based
# [2] = system: Trypanosoma brucei rhodesiense; experiment: Trypanocidal activity against Trypanosoma brucei rhodesiense STIB 900 […] by reporter dye assay; assay type: functional, organism-based
# [3] = system: Trypanosoma brucei brucei; experiment: Biphasic antitrypanosomal activity against Trypanosoma brucei brucei s427 by alamar blue fluorescent dye assay; assay type: functional, organism-based
# [4] = system: Leishmania donovani; experiment: Antileishmanial activity against Leishmania donovani MHOMET-67/L82 amastigotes infected in mouse macrophage by reporter dye assay; assay type: functional, organism-based
# [5] = system: Trypanosoma cruzi; experiment: Trypanocidal activity against Trypanosoma cruzi Tulahuen C4 trypomastigotes infected in mouse macrophage by reporter dye assay; assay type: functional, organism-based
# [6] = system: L6; experiment: Cytotoxicity against rat L6 cells; assay type: cell-based
# [7] = Cytotoxicity against HEK293T cells after 16 hrs by alamar blue staining; assay type: cell-based; settings: Homo sapiens, HEK-293T
# How it was run: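 HEK 293T cells were seeded at 3×10^4/well in DMEM with 10% newborn bovine serum, 2 mM L-glutamax and 1% penicillin-streptomycin, and left to adhere for 3 h at 37°C under 5% CO2. Medium with serial drug dilutions (500 to 0.24 μM in the added medium) was then given for 16 h. Resazurin followed for a further 24 h, read by fluorescence (ex 530/em 590 nm). IC50 values came from ≥3 independent experiments.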
SMILES,pIC50 [1],pIC50 [2],pIC50 [3],pIC50 [4],pIC50 [5],pIC50 [6],pIC50 [7]
OC[C@H]1O[C@@H](n2cnc3c(NC4CCCCCC4)nc(NC4CCCCCC4)nc32)[C@H](O)[C@@H]1O,5.31,4.53,–,–,–,–,–
N=C(N)c1ccc(/N=N/Nc2ccc(C(=N)N)cc2)cc1 [DIMINAZENE],–,–,6.97,–,–,–,–
OC[C@H]1O[C@@H](n2cnc3c(NCCC(c4ccccc4)c4ccccc4)nc(NCCOCc4ccccc4)nc32)[C@H](O)[C@@H]1O,5.51,4.56,–,> 4.52,> 4.52,–,–
OC[C@H]1O[C@@H](n2cnc3c(NCCC4CNc5ccccc54)nc(NCCC4CNc5ccccc54)nc32)[C@H](O)[C@@H]1O (some centres not stated),5.61,4.58,–,–,–,–,–
OC[C@H]1O[C@@H](n2cnc3c(NC4CCCC4)nc(NCCOCc4ccccc4)nc32)[C@H](O)[C@@H]1O,< 5.00,5.38,–,> 4.52,> 4.52,4.10,–
OC[C@H]1O[C@@H](n2cnc3c(NC45CC6CC(CC(C6)C4)C5)nc(N4CCCC4)nc32)[C@H](O)[C@@H]1O,5.21,4.47,–,–,–,–,–
OC(c1cc(C(F)(F)F)nc2c(C(F)(F)F)cccc12)C1CCCCN1 (configuration not stated) [MEFLOQUINE],–,–,–,> 4.52,> 4.52,5.32,–
C[C@@H]1CC[C@H]2[C@@H](C)C(=O)O[C@@H]3O[C@@]4(C)CC[C@@H]1[C@]32OO4 [ARTEMISININ],6.70,–,–,–,–,–,–
OC[C@H]1O[C@@H](n2cnc3c(Nc4ccccc4)nc(NCCOCc4ccccc4)nc32)[C@H](O)[C@@H]1O,5.13,5.07,–,> 4.52,> 4.52,4.27,–
OC[C@H]1O[C@@H](n2cnc3c(N4CCCCC4)nc(N4CCCCC4)nc32)[C@H](O)[C@@H]1O,< 5.00,4.06,–,–,–,–,–
CCN(CC)CCCC(C)Nc1ccnc2cc(Cl)ccc12 (configuration not stated) [CHLOROQUINE],–,–,–,> 4.52,> 4.52,–,–
CCCNc1nc(NCCc2ccccc2)c2ncn([C@@H]3O[C@H](CO)[C@@H](O)[C@H]3O)c2n1,< 5.00,4.85,–,> 4.52,> 4.52,< 3.70,–
CCCCCNc1nc(NCCCCC)c2ncn([C@@H]3O[C@H](CO)[C@@H](O)[C@H]3O)c2n1,< 5.00,5.19,–,> 4.52,> 4.52,< 3.70,–
OC[C@H]1O[C@@H](n2cnc3c(NCCC(c4ccccc4)c4ccccc4)nc(NCCC4CNc5ccccc54)nc32)[C@H](O)[C@@H]1O (some centres not stated),5.74,4.60,–,> 4.52,> 4.52,–,–
COc1nc(Nc2ccccc2)c2ncn([C@@H]3O[C@H](CO)[C@@H](O)[C@H]3O)c2n1,< 5.00,4.08,–,> 4.52,> 4.52,–,–
OC[C@H]1O[C@@H](n2cnc3c(Nc4ccccc4)nc(NC4CCCC4)nc32)[C@H](O)[C@@H]1O,5.22,5.69,–,> 4.52,> 4.52,4.44,–
OC[C@H]1O[C@@H](n2cnc3c(Nc4ccccc4)nc(NCCc4cnc[nH]4)nc32)[C@H](O)[C@@H]1O,< 5.00,4.12,–,> 4.52,> 4.52,–,–
OC[C@H]1O[C@@H](n2cnc3c(NCc4cccc(I)c4)nc(NCCC4CNc5ccccc54)nc32)[C@H](O)[C@@H]1O (some centres not stated),< 5.00,4.70,–,> 4.52,> 4.52,–,–
OC[C@H]1O[C@@H](n2cnc3c(NCc4cccc(I)c4)nc(NCCc4cnc[nH]4)nc32)[C@H](O)[C@@H]1O,< 5.00,4.37,–,> 4.52,> 4.52,–,–
OC[C@H]1O[C@@H](n2cnc3c(NC4CCCCC4)nc(NC4CCCCC4)nc32)[C@H](O)[C@@H]1O,5.02,5.14,–,–,–,–,–
OC[C@H]1O[C@@H](n2cnc3c(NC4CCCC4)nc(NC4CCCCC4)nc32)[C@H](O)[C@@H]1O,5.04,6.31,–,–,–,–,3.64
Nc1nc(N)nc(Nc2ccc([As]3SCC(CO)S3)cc2)n1 (configuration not stated) [MELARSOPROL],–,8.25,–,> 4.52,> 4.52,–,–
OC[C@H]1O[C@@H](n2cnc3c(NCc4cccc(I)c4)nc(NC4CCCC4)nc32)[C@H](O)[C@@H]1O,< 5.00,5.26,–,> 4.52,> 4.52,4.29,–
